Screens as filed in PubChem.
NSD2 inh: NSD2 histone methyltransferase inhibitors, primary screen, biochemical, AlphaScreen, single concentration, set 2 | Histone-lysine N-methyltransferase NSD2 (Homo sapiens), O96028 | NSD2 peptide methylation, 120 min | inhibition, % at 12.5 µM | actives 0.54% (n = 310,000); in the data active = inhibition above about 50%
Casp6 inh: human caspase-6 inhibitors, primary screen, biochemical, VEID-R110 fluorescence, single point, set 2. P55212. purified caspase-6, Z-VEID-R110 cleavage fluorescence. inhibition, % at 12.5 µM. actives 0.53% (n = 350,000). AID 686996, 2013;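 active = mean inhibition across replicates at least about 35%, with every replicate also reaching that limit, limit read from the data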
SIRT5 block: SIRT5 desuccinylase inhibitors, primary screen, biochemical, fluorescence imaging, single point, set 5; NAD-dependent protein deacylase sirtuin-5, mitochondrial (Homo sapiens), Q9NXA8; Purified SirT5, succinyl-peptide AMC, trypsin-coupled fluorescence; inhibition, % at 15 µM; actives 1.1% (n = 330,000); in the data active = inhibition above about 15%
Target sequence (Q9NXA8 whole entry, looked up): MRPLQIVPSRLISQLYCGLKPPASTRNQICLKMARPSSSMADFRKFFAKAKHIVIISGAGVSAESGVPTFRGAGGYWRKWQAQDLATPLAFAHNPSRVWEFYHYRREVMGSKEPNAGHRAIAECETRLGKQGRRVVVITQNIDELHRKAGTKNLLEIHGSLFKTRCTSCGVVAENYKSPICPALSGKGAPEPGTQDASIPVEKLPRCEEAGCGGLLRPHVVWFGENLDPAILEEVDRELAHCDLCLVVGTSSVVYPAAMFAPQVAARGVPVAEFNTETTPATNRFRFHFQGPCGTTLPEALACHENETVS
FGF22 binding: binders of human FGF22 protein, primary screen, FGF22 synaptogenesis inhibitor project, biophysical, thermal shift, single point; recombinant FGF22 thermal shift, SYPRO orange fluorescence; percent of sucrose octasulfate shift, DMSO zero; actives 1.5% (n = 340,000); Fibroblast growth factor 22 (Homo sapiens), Q9HCT0; activity (Tm shift, normalised), % at 9.99 µM;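 active = mean Tm shift, scaled 0 neutral to 100 positive control, at about 1.3% or above, every replicate too, limit read from the data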
Target sequence (Q9HCT0 whole entry, looked up): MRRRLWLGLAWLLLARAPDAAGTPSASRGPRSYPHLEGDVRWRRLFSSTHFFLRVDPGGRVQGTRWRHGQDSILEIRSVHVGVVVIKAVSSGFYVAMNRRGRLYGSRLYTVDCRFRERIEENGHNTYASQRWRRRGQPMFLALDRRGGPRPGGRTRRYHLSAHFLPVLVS
UCH37 inh: inhibitors of human UCH37 deubiquitinase, primary screen, biochemical, Ub-AMC cleavage, fluorescence; purified proteasome/UCH37; inhibition, % (test concentration not listed); actives 0.33% (n = 330,000); Ubiquitin carboxyl-terminal hydrolase isozyme L5 (Homo sapiens), Q9Y5K5;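 active = mean inhibition over replicate wells above about 20%, limit read from the data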
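Material: human UCH37 enzyme supplied as purified proteasome complex / Amount: 0.15 nM proteasome as dispensed / Buffer or medium: pH 7.4 Tris-HCl (50 mM) with ovalbumin, ATP-MgCl2, DTT / Times: preincubation 30 min, reaction 25 min, room temperature / Technique: AMC fluorescence from Ub-AMC cleavage, excitation 355 nm, emission 460 nm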
Of the large screens only hits and unclear results are named; the others gave an inactive call. Rows were chosen to be rich in hits. Some 2.6% of all compounds tested hit in one or more screens of this group.

COc1ccc(NC(=O)N2C[C@H](O)COC[C@@H]3O[C@H](CC(=O)NC4Cc5ccccc5C4)CC[C@H]32)cc1	none (no result: NSD2 inh, UCH37 inh)
Cc1cc(C)c2nc(N3CCC(C(=O)NCC4CCCO4)CC3)sc2c1 (configuration not stated)	SIRT5 block 27
O=C(CCSc1ccc(Br)cc1)Nc1cccnc1	FGF22 binding 44
CSc1nc2nc3c(cc2c(=O)n1-c1ccccc1)COC(C)(C)C3	FGF22 binding 43
COc1cccc(-n2c(C)cc(/C=C3/C(=N)N4C(=NC3=O)SN=C4S(C)(=O)=O)c2C)c1	Casp6 inh 43, FGF22 binding 1.4
CSC1=N/C(=C\c2ccccc2F)C(=O)S1	none (no result: Casp6 inh, SIRT5 block, FGF22 binding)
COc1ccc(OC)c(N(CC(=O)Nc2ccccc2)S(C)(=O)=O)c1	Casp6 inh 36.6
Cc1c(NC(=O)C2(c3ccccc3)CCCC2)c(=O)n(-c2ccccc2)n1C	none (no result: Casp6 inh, SIRT5 block, FGF22 binding)
C/C=C/c1ccc([C@H]2[C@@H](CO)N3C(=O)CN(S(=O)(=O)c4ccccc4)C[C@H]23)cc1	none (no result: NSD2 inh, FGF22 binding, UCH37 inh)
CN(C)c1ccnc(-n2cccc2C=NOCc2cccc(F)c2)c1C#N	none (no result: NSD2 inh, Casp6 inh, SIRT5 block, FGF22 binding)
CC1Cc2ccccc2N1CC(=O)Nc1ccc(Cl)c(S(=O)(=O)N(C)C)c1 (configuration not stated)	SIRT5 block 16 (no result: Casp6 inh)
COc1ccc2c3c(n(C)c2c1)[C@@H](CO)N(C(=O)Nc1ccc(F)cc1)CC31CN(CC2CCOCC2)C1	none (no result: NSD2 inh, UCH37 inh)
COc1cccc(C(=O)Nc2ccc3c(c2)OC[C@H](C)N(CC2CC2)C[C@H](C)[C@H](OC)CN(C)C3=O)c1	none (no result: NSD2 inh, UCH37 inh)
COc1cccc(CN(CC(=O)NCC2CCCO2)C(=O)CNS(=O)(=O)c2ccccc2)c1 (configuration not stated)	none
Cc1ccc(NC(CSC(N)=O)=NS(=O)(=O)c2ccccc2)cc1	none (no result: NSD2 inh, Casp6 inh, SIRT5 block, FGF22 binding)
Cc1cccc(C)c1-n1c(SCC(=O)Nc2ccc(C(=O)O)cc2)nnc1-c1cccc(S(=O)(=O)N(C)C)c1	FGF22 binding 43 (no result: NSD2 inh)
O=C(CN1CCOCC1)NCCc1ccccc1	none
O=C(CSc1nnc(SCc2ccc(Cl)cc2)s1)c1ccc2c(c1)OCO2	UCH37 inh 22 (no result: Casp6 inh, SIRT5 block, FGF22 binding)
CC(C)(C)N1CC(C(=O)Nc2cccc(Cl)c2Cl)CC1=O (configuration not stated)	none
C[C@@H]1CN([C@H](C)CO)C(=O)c2cc(NC(=O)C3CC3)ccc2O[C@H]1CN(C)C(=O)Nc1ccc(F)cc1	none (no result: NSD2 inh, UCH37 inh)
Cc1ccc(-c2cnc3c(c2)C(=O)N([C@@H](C)CO)C[C@H](C)[C@@H](CN(C)C(=O)c2ccc(F)cc2)O3)cc1	none (no result: NSD2 inh, UCH37 inh)
COc1ccc(C=NNC(=O)COc2ccc(Cl)cc2Cl)cc1Cn1nc(C)cc1C	none (no result: NSD2 inh, Casp6 inh, SIRT5 block, FGF22 binding)
CN(C)/C=C1\C(=O)N(c2ccc(Cl)c(Cl)c2)CS1(=O)=O	FGF22 binding 43
C[C@@H]1CCCCO[C@H](CN(C)C(=O)NC2CCCCC2)[C@@H](C)CN([C@@H](C)CO)C(=O)c2cc(NC(=O)CCC(F)(F)F)ccc2O1	none (no result: NSD2 inh, UCH37 inh)
O=C(O)COc1ccc(NC(=O)c2ccc(NC(=O)c3ccco3)cc2)cc1	FGF22 binding 43.6
C[C@@H](NC(=O)C[C@@H]1CC[C@@H](NC(=O)Nc2ccc3c(c2)OCO3)[C@H](CO)O1)c1ccccc1	none (no result: NSD2 inh, UCH37 inh)
CCO[C@H]1OC(C(=O)N2CCN(Cc3ccc4c(c3)OCO4)CC2)=C[C@@H](C)[C@@H]1CCCO	FGF22 binding 9.2 (no result: NSD2 inh)
CC(C)CC#Cc1ccc2c(c1)O[C@@H](CN(C)Cc1ccccc1F)[C@H](C)CN([C@@H](C)CO)S2(=O)=O	none (no result: NSD2 inh, UCH37 inh)
Cc1noc(C)c1S(=O)(=O)Nc1ccc2c(c1)C(=O)N([C@@H](C)CO)C[C@H](C)[C@H](CN(C)C(=O)c1ccccc1)OCCCC[C@@H](C)O2	none (no result: NSD2 inh, FGF22 binding, UCH37 inh)
C[C@H](CO)N1C[C@H](C)[C@H](CN(C)S(=O)(=O)c2ccccc2)Oc2c(NC(=O)NC3CCCCC3)cccc2C1=O	none (no result: NSD2 inh, UCH37 inh)
O=C(CN(CC1CCCO1)C(=O)CNS(=O)(=O)c1ccccc1)NCc1ccco1 (configuration not stated)	FGF22 binding 43
COC(=O)C1(Cc2cc(-c3ccc(OC)cc3OC)no2)CCN(C(=O)OC(C)(C)C)CC1	SIRT5 block 34 (no result: NSD2 inh)
